This note sets out measurements from ChEMBL document CHEMBL4316602, “Investigating the promiscuity of the chloramphenicol nitroreductase from Haemophilus influenzae towards the reduction of 4-nitrobenzene derivatives” (Bioorg Med Chem Lett, 2019).

Common to all, as to type: ADME
Series [1] is described as follows: Substrate activity at recombinant Haemophilus influenzae Chloramphenicol nitroreductase expressed in Escherichia coli assessed as benzoic acid formation at 1 mM measured after 24 hrs at pH 8 under 37 degC by LC-MS analysis. The conditions noted are these: pH 8, 24 h, 1000 µM. A digest of the protocol:
(§1)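 50 mM Tris-HCl pH 8.0 holding 1 mM nitro compound, 5 µM CNR and 100 µM NADPH. NADPH is regenerated by 40 mM glucose plus 4 µM glucose dehydrogenase. Incubated 24 h at 37 °C, then extracted with EtOAc, dried, redissolved in MeOH and analysed by LCMS for reduction products.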

Series [2] is described as follows: Substrate activity at recombinant Haemophilus influenzae Chloramphenicol nitroreductase expressed in Escherichia coli assessed as 4-aminoether formation at 1 mM measured after 24 hrs at pH 8 under 37 degC by LC-MS analysis. As to conditions: pH 8, 24 h, 1000 µM. A digest of the protocol: as §1
Series [3] is described as follows: Substrate activity at recombinant Haemophilus influenzae Chloramphenicol nitroreductase expressed in Escherichia coli assessed as hydroxylamine formation at 1 mM measured after 24 hrs at pH 8 under 37 degC by LC-MS analysis. As to conditions: pH 8, 24 h, 1000 µM; call rule not given here. In short, it runs like this:
as §1

Series [4] can be described thus: Substrate activity at recombinant Haemophilus influenzae Chloramphenicol nitroreductase expressed in Escherichia coli at 150 uM measured at 30 sec interval for 60 mins in presence of NADPH at pH 8. As to conditions: pH 8, 1 h. In short, it runs like this: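 Each nitro compound at 150 µM in 50 mM Tris-HCl pH 8.0 with 1.0 mM NADPH. Started with 1 µM CNR and read at 340 nm (NADPH) every 30 s for 60 min. Initial rates were taken from the first 5 min and expressed as % of the chloramphenicol rate.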

The nature of series [5]: Substrate activity at recombinant Haemophilus influenzae Chloramphenicol nitroreductase expressed in Escherichia coli at 150 uM measured at 30 sec interval for 60 mins in presence of NADPH at 50 degC. The conditions noted are these: 1 h.
Series [6] has as its system Chloramphenicol nitroreductase. Briefly: Substrate activity at recombinant Haemophilus influenzae Chloramphenicol nitroreductase expressed in Escherichia coli assessed as Km measured at 30 sec interval for 30 mins in presence of NADPH at 37 degC by Michaelis-Menton plot analysis. A digest of the protocol:
(§2)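 Chloramphenicol varied 0–2500 µM (0, 1, 5, 10, 50, 100, 250, 500, 2500) with 0.4 µM CNR, 750 µM NADPH, 50 mM Tris-HCl pH 8.0, at 37 or 50 °C. NADPH consumption was followed at 340 nm every 30 s for 30 min. Initial rates came from the first 2–5 min, fitted to Michaelis–Menten for kcat and Km.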

Series [7] has as its system Chloramphenicol nitroreductase. Nature of the series: Substrate activity at recombinant Haemophilus influenzae Chloramphenicol nitroreductase expressed in Escherichia coli assessed as Km measured at 30 sec interval for 30 mins in presence of NADPH at 50 degC by Michaelis-Menton plot analysis. In short, it runs like this: as §2
The nature of series [8]: Substrate activity at recombinant Haemophilus influenzae Chloramphenicol nitroreductase expressed in Escherichia coli assessed as Kcat measured at 30 sec interval for 30 mins in presence of NADPH at 37 degC by Michaelis-Menton plot analysis. The conditions noted are these: 0.5 h. In short, it runs like this: as §2
A short description of series [9]: Substrate activity at recombinant Haemophilus influenzae Chloramphenicol nitroreductase expressed in Escherichia coli assessed as Kcat measured at 30 sec interval for 30 mins in presence of NADPH at 50 degC by Michaelis-Menton plot analysis. The conditions noted are these: 0.5 h. In short, it runs like this: as §2
A short description of series [10]: Substrate activity at recombinant Haemophilus influenzae Chloramphenicol nitroreductase expressed in Escherichia coli assessed as ratio Kcat to Km measured at 30 sec interval for 30 mins in presence of NADPH at 37 degC by Michaelis-Menton plot analysis. As to conditions: 0.5 h. A digest of the protocol: as §2
The nature of series [11]: Substrate activity at recombinant Haemophilus influenzae Chloramphenicol nitroreductase expressed in Escherichia coli assessed as ratio of Kcat to Km measured at 30 sec interval for 30 mins in presence of NADPH at 50 degC by Michaelis-Menton plot analysis. As to conditions: 0.5 h. In short, it runs like this: as §2

SMILES strings stand for the structures.

With `O=C(OCc1ccc([N+](=O)[O-])cc1)c1ccc(Cl)cc1F`, in series [1], the result was Active.
Consider `O=C(OCc1ccc([N+](=O)[O-])cc1)c1ccc(Cl)cc1`, for which the outcome in [1] was Active.
For `O=[N+]([O-])c1ccc(COCc2ccc(Br)cc2)cc1`, the result in [2] and in series [3] was Active.
As to `O=C(N[C@H](CO)[C@H](O)c1ccc([N+](=O)[O-])cc1)C(Cl)Cl` [CHLORAMPHENICOL], the result in series [4] and in series [5] was Active. Besides, the figures for the Michaelis constant (Km) at 0.5 h in series [6] and in series [7] were 273 µM and 191 µM, respectively. Besides, the Kcat in [8] was 61 s⁻¹; in [9], 65 s⁻¹. Besides, the results for the Kcat/Km in [10] and in series [11] were 220000 M⁻¹ s⁻¹ and 340000 M⁻¹ s⁻¹, respectively.

As a reminder, the Km is the substrate concentration at which the rate is half of its maximum.
